Converted amounts (≈) assume the structure as drawn.
Tests used:
Assay type in all cases: functional
Staphylococcus aureus [1] = experiment: Antimicrobial activity against multidrug-resistant Staphylococcus aureus H.C. 20794 isolate after 20 hrs by twofold serial dilution technique; conditions: H.C. 20794, 20 h
In short: (§1)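 Twofold serial dilution MIC in agar plates against Gram-positive strains and multidrug-resistant clinical isolates. Inoculum applied was 10⁵ CFU/plate. Plates with culture medium plus DMSO served as negative control. MIC was read after incubation at 35 °C for 20 h.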

Pseudomonas aeruginosa = experiment: Antimicrobial activity against Pseudomonas aeruginosa UFPEDA 39 at 300 ug/disk after 24 hrs by disk diffusion method; conditions: UFPEDA 39, 24 h, read-out: IZ
In short: (§2)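 Preliminary screen by disk diffusion. Paper disks (6 mm) holding 300 µg of compound were placed on agar plates inoculated with a standardized microbial suspension. DMSO-only disks served as negative controls. A mean inhibition zone below 7 mm was scored as no sensitivity. Values are means, n = 3.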

Staphylococcus aureus [2] = experiment: Antimicrobial activity against Staphylococcus aureus UFPEDA 01 after 20 hrs by twofold serial dilution technique; conditions: UFPEDA 01, 20 h; in short: as §1
Staphylococcus [3] = experiment: Antimicrobial activity against coagulase-negative Staphylococcus H.A.M. 278 isolate after 20 hrs by twofold serial dilution technique; conditions: H.A.M. 278, 20 h
In short: (§3)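 MIC was determined by twofold serial dilution. Bacteria were tested in plates at 10⁵ CFU/plate and read after 20 h. C. albicans was tested in tubes at 10³ CFU/tube and read after 48 h. All incubations were at 35 °C. Medium plus DMSO served as the negative control.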

Staphylococcus aureus [4] = experiment: Antimicrobial activity against multidrug-resistant Staphylococcus aureus H.C. 20905 isolate after 20 hrs by twofold serial dilution technique; conditions: H.C. 20905, 20 h; in short: as §1
Staphylococcus aureus [5] = experiment: Antimicrobial activity against multidrug-resistant Staphylococcus aureus H.C. 20489 isolate after 20 hrs by twofold serial dilution technique; conditions: H.C. 20489, 20 h; in short: as §1
Enterococcus faecalis [6] = experiment: Antimicrobial activity against Enterococcus faecalis UFPEDA 138 after 20 hrs by twofold serial dilution technique; conditions: UFPEDA 138, 20 h; in short: as §3
Enterococcus faecalis [7] = experiment: Antimicrobial activity against multidrug-resistant Enterococcus faecalis H.C. 24708 isolate after 20 hrs by twofold serial dilution technique; conditions: H.C. 24708, 20 h; in short: as §1
Bacillus subtilis [8] = experiment: Antimicrobial activity against Bacillus subtilis UFPEDA 16 after 20 hrs by twofold serial dilution technique; conditions: UFPEDA 16, 20 h; in short: as §3
Enterococcus faecalis [9] = experiment: Antimicrobial activity against multidrug-resistant Enterococcus faecalis H.C. 21752 isolate after 20 hrs by twofold serial dilution technique; conditions: H.C. 21752, 20 h; in short: as §1
NCI-H292 [10] = experiment: Cytotoxicity against human NCI-H292 cells at 10 ug/mL after 72 hrs by MTT assay; conditions: NCI-H292, 72 h, read-out: GI
In short: (§4)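 MTT antiproliferative assay. Cells were diluted to 10⁵ cells/mL in 96-well plates and preincubated for 24 h at 37 °C in humid 5% CO₂. Compounds or vincristine (reference) were then added. Formazan was dissolved and OD read at 540 nm, compared with medium-only control cells. Run in triplicate.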

[11] = system: Mycolicibacterium smegmatis; experiment: Antimicrobial activity against Mycobacterium smegmatis UFPEDA 71 after 20 hrs by twofold serial dilution technique; conditions: UFPEDA 71, 20 h; in short: as §3
[12] = system: Mycolicibacterium smegmatis; experiment: Antimicrobial activity against Mycobacterium smegmatis UFPEDA 71 at 300 ug/disk after 24 hrs by disk diffusion method; conditions: UFPEDA 71, 24 h, read-out: IZ; in short: as §2
Staphylococcus aureus [13] = experiment: Antimicrobial activity against multidrug-resistant Staphylococcus aureus H.C. 20981 isolate after 20 hrs by twofold serial dilution technique; conditions: H.C. 20981, 20 h; in short: as §1
Micrococcus luteus [14] = experiment: Antimicrobial activity against Micrococcus luteus UFPEDA 06 after 20 hrs by twofold serial dilution technique; conditions: UFPEDA 06, 20 h; in short: as §3
Staphylococcus aureus [15] = experiment: Antimicrobial activity against multidrug-resistant Staphylococcus aureus H.C. 21141 isolate after 20 hrs by twofold serial dilution technique; conditions: H.C. 21141, 20 h; in short: as §1
Staphylococcus [16] = experiment: Antimicrobial activity against coagulase-negative Staphylococcus H.A.M. 338 isolate after 20 hrs by twofold serial dilution technique; conditions: H.A.M. 338, 20 h; in short: as §3
Enterococcus faecalis [17] = experiment: Antimicrobial activity against Enterococcus faecalis UFPEDA 138 at 300 ug/disk after 24 hrs by disk diffusion method; conditions: UFPEDA 138, 24 h, read-out: IZ; in short: as §2
Candida albicans [18] = experiment: Antimicrobial activity against Candida albicans UFPEDA 1007 after 48 hrs by twofold serial dilution technique; conditions: UFPEDA 1007, 48 h; in short: as §3
HEp-2 [19] = experiment: Cytotoxicity against human Hep2 cells at 10 ug/mL after 72 hrs by MTT assay; conditions: HEp-2, 72 h, read-out: GI; in short: as §4
Micrococcus luteus [20] = experiment: Antimicrobial activity against Micrococcus luteus UFPEDA 06 at 300 ug/disk after 24 hrs by disk diffusion method; conditions: UFPEDA 06, 24 h, read-out: IZ; in short: as §2
NCI-H292 [21] = experiment: Cytotoxicity against human NCI-H292 cells at 2.5 ug/mL after 72 hrs by MTT assay; conditions: NCI-H292, 72 h, read-out: GI; in short: as §4
HEp-2 [22] = experiment: Cytotoxicity against human Hep2 cells at 1.25 ug/mL after 72 hrs by MTT assay; conditions: HEp-2, 72 h, read-out: GI; in short: as §4
HEp-2 [23] = experiment: Cytotoxicity against human Hep2 cells at 2.5 ug/mL after 72 hrs by MTT assay; conditions: HEp-2, 72 h, read-out: GI; in short: as §4
Staphylococcus aureus [24] = experiment: Antimicrobial activity against Staphylococcus aureus UFPEDA 01 at 300 ug/disk after 24 hrs by disk diffusion method; conditions: UFPEDA 01, 24 h, read-out: IZ; in short: as §2
NCI-H292 [25] = experiment: Cytotoxicity against human NCI-H292 cells at 5 ug/mL after 72 hrs by MTT assay; conditions: NCI-H292, 72 h, read-out: GI; in short: as §4
HEp-2 [26] = experiment: Cytotoxicity against human Hep2 cells at 5 ug/mL after 72 hrs by MTT assay; conditions: HEp-2, 72 h, read-out: GI; in short: as §4
Candida albicans [27] = experiment: Antimicrobial activity against Candida albicans UFPEDA 1007 at 300 ug/disk after 48 hrs by disk diffusion method; conditions: UFPEDA 1007, 48 h, read-out: IZ; in short: as §2
Staphylococcus aureus [28] = experiment: Antimicrobial activity against multidrug-resistant Staphylococcus aureus H.C. 21036 isolate after 20 hrs by twofold serial dilution technique; conditions: H.C. 21036, 20 h; in short: as §1
Bacillus subtilis [29] = experiment: Antimicrobial activity against Bacillus subtilis UFPEDA 16 at 300 ug/disk after 24 hrs by disk diffusion method; conditions: UFPEDA 16, 24 h, read-out: IZ; in short: as §2
Serratia marcescens = experiment: Antimicrobial activity against Serratia marcescens UFPEDA 398 at 300 ug/disk after 24 hrs by disk diffusion method; conditions: UFPEDA 398, 24 h, read-out: IZ; in short: as §2
Enterococcus faecalis [30] = experiment: Antimicrobial activity against multidrug-resistant Enterococcus faecalis H.C. 24962 isolate after 20 hrs by twofold serial dilution technique; conditions: H.C. 24962, 20 h; in short: as §1
Escherichia coli = experiment: Antimicrobial activity against Escherichia coli UFPEDA 224 at 300 ug/disk after 24 hrs by disk diffusion method; conditions: UFPEDA 224, 24 h, read-out: IZ; in short: as §2
NCI-H292 [31] = experiment: Cytotoxicity against human NCI-H292 cells at 1.25 ug/mL after 72 hrs by MTT assay; conditions: NCI-H292, 72 h, read-out: GI; in short: as §4
Enterococcus faecalis [32] = experiment: Antimicrobial activity against multidrug-resistant Enterococcus faecalis H.C. 21944 isolate after 20 hrs by twofold serial dilution technique; conditions: H.C. 21944, 20 h; in short: as §1

For O=C1NC(=S)/C(=C/c2cccc(F)c2)S1, the MIC (Staphylococcus aureus [1]) was 2 µg/mL (≈ 8.36 µM), the zone of inhibition at 300 µg/disc (Pseudomonas aeruginosa) was < 7 mm and the MIC (Staphylococcus aureus [2]) was 4 µg/mL (≈ 16.7 µM). It also gave an MIC (Staphylococcus [3]) of 16 µg/mL (≈ 66.9 µM), an MIC (Staphylococcus aureus [4]) of 2 µg/mL (≈ 8.36 µM) and an MIC (Staphylococcus aureus [5]) of 2 µg/mL (≈ 8.36 µM). The MIC (Enterococcus faecalis [6]) was 32 µg/mL (≈ 134 µM), the MIC (Enterococcus faecalis [7]) was 8 µg/mL (≈ 33.4 µM) and the MIC (Bacillus subtilis [8]) was 16 µg/mL (≈ 66.9 µM). For the same compound, the MIC (Enterococcus faecalis [9]) was 16 µg/mL (≈ 66.9 µM), the inhibition of growth at 10 µg/mL (NCI-H292 [10]) was 26.8% and the MIC [11] was 32 µg/mL (≈ 134 µM). For the same compound, the zone of inhibition at 300 µg/disc [12] was 20 mm, the MIC (Staphylococcus aureus [13]) was 2 µg/mL (≈ 8.36 µM) and the MIC (Micrococcus luteus [14]) was 16 µg/mL (≈ 66.9 µM). It also gave an MIC (Staphylococcus aureus [15]) of 16 µg/mL (≈ 66.9 µM), an MIC (Staphylococcus [16]) of 16 µg/mL (≈ 66.9 µM) and a zone of inhibition at 300 µg/disc (Enterococcus faecalis [17]) of 22 mm. It also gave an MIC (Candida albicans [18]) of 64 µg/mL (≈ 267 µM), an inhibition of growth at 10 µg/mL (HEp-2 [19]) of 20.9% and a zone of inhibition at 300 µg/disc (Micrococcus luteus [20]) of 27 mm. It also gave an inhibition of growth at 2.5 µg/mL (NCI-H292 [21]) of 3.43%, an inhibition of growth at 1.25 µg/mL (HEp-2 [22]) of 0.84% and an inhibition of growth at 2.5 µg/mL (HEp-2 [23]) of 7.03%. The zone of inhibition at 300 µg/disc (Staphylococcus aureus [24]) was 28 mm, the inhibition of growth at 5 µg/mL (NCI-H292 [25]) was 13.1% and the inhibition of growth at 5 µg/mL (HEp-2 [26]) was 19.8%. For the same compound, the zone of inhibition at 300 µg/disc (Candida albicans [27]) was 16 mm, the MIC (Staphylococcus aureus [28]) was 2 µg/mL (≈ 8.36 µM) and the zone of inhibition at 300 µg/disc (Bacillus subtilis [29]) was 20 mm. For the same compound, the zone of inhibition at 300 µg/disc (Serratia marcescens) was < 7 mm, the MIC (Enterococcus faecalis [30]) was 8 µg/mL (≈ 33.4 µM) and the zone of inhibition at 300 µg/disc (Escherichia coli) was < 7 mm. The inhibition of growth at 1.25 µg/mL (NCI-H292 [31]) was 2.1% and the MIC (Enterococcus faecalis [32]) was 8 µg/mL (≈ 33.4 µM).

For O=C1NC(=S)/C(=C/c2ccccc2F)S1, the MIC (Staphylococcus aureus [1]) was 8 µg/mL (≈ 33.4 µM), the zone of inhibition at 300 µg/disc (Pseudomonas aeruginosa) was < 7 mm and the MIC (Staphylococcus aureus [2]) was 8 µg/mL (≈ 33.4 µM). It also gave an MIC (Staphylococcus [3]) of 32 µg/mL (≈ 134 µM), an MIC (Staphylococcus aureus [4]) of 8 µg/mL (≈ 33.4 µM) and an MIC (Staphylococcus aureus [5]) of 4 µg/mL (≈ 16.7 µM). The MIC (Enterococcus faecalis [6]) was 32 µg/mL (≈ 134 µM), the MIC (Enterococcus faecalis [7]) was 32 µg/mL (≈ 134 µM) and the MIC (Bacillus subtilis [8]) was 32 µg/mL (≈ 134 µM). The MIC (Enterococcus faecalis [9]) was 32 µg/mL (≈ 134 µM), the inhibition of growth at 10 µg/mL (NCI-H292 [10]) was 40.4% and the MIC [11] was 32 µg/mL (≈ 134 µM). For the same compound, the zone of inhibition at 300 µg/disc [12] was 20 mm, the MIC (Staphylococcus aureus [13]) was 4 µg/mL (≈ 16.7 µM) and the MIC (Micrococcus luteus [14]) was 32 µg/mL (≈ 134 µM). It also gave an MIC (Staphylococcus aureus [15]) of 8 µg/mL (≈ 33.4 µM), an MIC (Staphylococcus [16]) of 16 µg/mL (≈ 66.9 µM) and a zone of inhibition at 300 µg/disc (Enterococcus faecalis [17]) of 20 mm. The MIC (Candida albicans [18]) was 32 µg/mL (≈ 134 µM), the inhibition of growth at 10 µg/mL (HEp-2 [19]) was 11.2% and the zone of inhibition at 300 µg/disc (Micrococcus luteus [20]) was 25 mm. The inhibition of growth at 2.5 µg/mL (NCI-H292 [21]) was 7.78%, the inhibition of growth at 1.25 µg/mL (HEp-2 [22]) was -8.34% and the inhibition of growth at 2.5 µg/mL (HEp-2 [23]) was 1.66%. The zone of inhibition at 300 µg/disc (Staphylococcus aureus [24]) was 24 mm, the inhibition of growth at 5 µg/mL (NCI-H292 [25]) was 25.2% and the inhibition of growth at 5 µg/mL (HEp-2 [26]) was 8.86%. The zone of inhibition at 300 µg/disc (Candida albicans [27]) was 16 mm, the MIC (Staphylococcus aureus [28]) was 2 µg/mL (≈ 8.36 µM) and the zone of inhibition at 300 µg/disc (Bacillus subtilis [29]) was 23 mm. For the same compound, the zone of inhibition at 300 µg/disc (Serratia marcescens) was < 7 mm, the MIC (Enterococcus faecalis [30]) was 32 µg/mL (≈ 134 µM) and the zone of inhibition at 300 µg/disc (Escherichia coli) was < 7 mm. For the same compound, the inhibition of growth at 1.25 µg/mL (NCI-H292 [31]) was 4.29% and the MIC (Enterococcus faecalis [32]) was 32 µg/mL (≈ 134 µM).

Reference: ChEMBL document CHEMBL1158358, “Synthesis, antimicrobial and cytotoxic activities of some 5-arylidene-4-thioxo-thiazolidine-2-ones” (Eur J Med Chem, 2009)
